# Key:
# [1] = tested on: HEK293; test: Selectivity index, ratio of IC50 for HEK cells to IC50 for human K562 cells; type: functional
# Outline: (§1)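 Selectivity index is IC50 in normal HEK cells divided by IC50 in the cancer cell line.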
# [2] = Cytotoxicity against HEK cells after 72 hrs by MTT assay; type: cell-based; conditions: Homo sapiens, HEK293, 72 h
# Outline: (§2)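 Cells were seeded at 1×10⁴ per well and preincubated 18 h at 37 °C, 5% CO₂. They were then exposed to 1–256 μM for 72 h with DMSO ≤0.25%. MTT was added for 2 h and formazan was solubilized in extraction buffer before reading OD at 570 nm. IC50 is mean ± SD of three independent experiments. HEK is the normal-cell line; cancer lines were grown in DMEM with 10% serum.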
# [3] = tested on: HEK293; test: Selectivity index, ratio of IC50 for HEK cells to IC50 for human MCF7 cells; type: functional; outline: as §1
# [4] = tested on: MCF7; test: Cytotoxicity against human MCF7 cells after 72 hrs by MTT assay; type: functional, cell-based; conditions: MCF7, 72 h; outline: as §2
# [5] = tested on: HeLa; test: Selectivity index, ratio of IC50 for HEK cells to IC50 for human HeLa cells; type: functional; outline: as §1
# [6] = tested on: K562; test: Cytotoxicity against human K562 cells after 72 hrs by MTT assay; type: functional, cell-based; conditions: K562, 72 h; outline: as §2
# [7] = tested on: HeLa; test: Cytotoxicity against human HeLa cells after 72 hrs by MTT assay; type: functional, cell-based; outline: as §2
# [8] = tested on: HeLa; test: Cell cycle arrest in human HeLa cells assessed as accumulation at G2/M phase at 4 uM after 48 hrs by propidium iodide staining-based flow cytometric analysis (reference value: 19%)
# [9] = tested on: HeLa; test: Cell cycle arrest in human HeLa cells assessed as accumulation at S phase at 8 uM after 48 hrs by propidium iodide staining-based flow cytometric analysis (reference value: 10%); type: functional
# [10] = tested on: HeLa; test: Cell cycle arrest in human HeLa cells assessed as accumulation at S phase at 4 uM after 48 hrs by propidium iodide staining-based flow cytometric analysis (reference value: 7%); type: functional
# [11] = tested on: HeLa; test: Cell cycle arrest in human HeLa cells assessed as accumulation at G2/M phase at 4 uM after 48 hrs by propidium iodide staining-based flow cytometric analysis (reference value: 31%); type: functional
# [12] = tested on: HeLa; test: Cell cycle arrest in human HeLa cells assessed as accumulation at G0 phase at 8 uM after 48 hrs by propidium iodide staining-based flow cytometric analysis (reference value: 3%); type: functional
# [13] = tested on: HeLa; test: Cell cycle arrest in human HeLa cells assessed as accumulation at G1 phase at 8 uM after 48 hrs by propidium iodide staining-based flow cytometric analysis (reference value: 68%); type: functional
# [14] = tested on: HeLa; test: Cell cycle arrest in human HeLa cells assessed as accumulation at G0/G1 phase at 4 uM after 48 hrs by propidium iodide staining-based flow cytometric analysis (reference value: 62%); type: functional
Compound,Ratio IC50 [1],IC50 [2],Ratio IC50 [3],IC50 [4],Ratio IC50 [5],IC50 [6],IC50 [7],Activity [8],Activity [9],Activity [10],Activity [11],Activity [12],Activity [13],Activity [14]
COc1ccc2cc(-c3cn(Cc4ccccc4-n4c(C)nc5cc(OC)c(OC)cc5c4=O)nn3)ccc2c1,2.42,68 µM,3.74,18.2 µM,4.65,28 µM,14.6 µM,,,,,,,
Cc1nc2ccccc2c(=O)n1-c1ccccc1Cn1ccnn1,3.39,76 µM,4.97,15.3 µM,4.62,22.4 µM,16.4 µM,,,,,,,
CCCCCC(O)c1cn(Cc2ccccc2-n2c(C)nc3cc(OC)c(OC)cc3c2=O)nn1 (stereo not given),2.09,48 µM,2.68,17.9 µM,3,22.9 µM,16 µM,,,,,,,
Cc1nc2ccccc2c(=O)n1-c1ccccc1Cn1cc(S)nn1,7.2,189 µM,12.61,15 µM,17.22,26.2 µM,11 µM,21%,6%,7%,22%,4%,69%,71%
COc1ccc2cc(-c3cn(Cc4ccccc4-n4c(C)nc5ccccc5c4=O)nn3)ccc2c1,9.11,178 µM,20.41,8.72 µM,20.5,19.5 µM,8.68 µM,17%,5%,5%,22%,5%,72%,73%
COc1cc2nc(C)n(-c3ccccc3Cn3cc(-c4ccccc4)nn3)c(=O)c2cc1OC,2.5,64 µM,6.96,9.19 µM,4.66,25.6 µM,13.7 µM,,,,,,,
COc1cc2nc(C)n(-c3ccccc3Cn3cc(S)nn3)c(=O)c2cc1OC,7.03,214 µM,21.9,9.77 µM,20.38,30.4 µM,10.5 µM,20%,5%,6%,23%,5%,70%,71%
COc1cc2nc(C)n(-c3ccccc3Cn3cc(-c4ccc(C)cc4)nn3)c(=O)c2cc1OC,7.28,204 µM,14.16,14.4 µM,20.56,28 µM,9.92 µM,17%,7%,6%,22%,5%,71%,72%
CCCCCCc1cn(Cc2ccccc2-n2c(C)nc3cc(OC)c(OC)cc3c2=O)nn1,2.2,53 µM,2.98,17.7 µM,3.62,24 µM,14.6 µM,,,,,,,
COc1cc2nc(C)n(-c3ccccc3Cn3nnc4ncccc43)c(=O)c2cc1OC,4.01,79 µM,4.25,18.6 µM,6.64,19.7 µM,11.9 µM,,,,,,,
COc1cc2nc(C)n(-c3ccccc3Cn3cc(CCO)nn3)c(=O)c2cc1OC,4.66,124 µM,8.85,14 µM,7.75,26.6 µM,16 µM,,,,,,,
COc1ccc(-c2cn(Cc3ccccc3-n3c(C)nc4ccccc4c3=O)nn2)cc1,5.17,116 µM,8.05,14.4 µM,9.06,22.4 µM,12.8 µM,,,,,,,
COc1cc2nc(C)n(-c3ccccc3Cn3cc(-c4cccc(C)c4)nn3)c(=O)c2cc1OC,1.77,56 µM,3.1,18 µM,3.88,31.5 µM,14.4 µM,,,,,,,
COc1cc2nc(C)n(-c3ccccc3Cn3cc(-c4cc5ccccc5c5ccccc45)nn3)c(=O)c2cc1OC,3.47,89 µM,6.72,13.2 µM,6.95,25.6 µM,12.8 µM,,,,,,,
COc1ccc(-c2cn(Cc3ccccc3-n3c(C)nc4cc(OC)c(OC)cc4c3=O)nn2)cc1,3.2,72 µM,5.15,14 µM,6.06,22.4 µM,11.9 µM,,,,,,,
CCCc1cn(Cc2ccccc2-n2c(C)nc3cc(OC)c(OC)cc3c2=O)nn1,3.3,74 µM,5.13,14.4 µM,5.58,22.4 µM,13.2 µM,,,,,,,
COc1cc2nc(C)n(-c3ccccc3Cn3ccnn3)c(=O)c2cc1OC,3.4,98 µM,4.13,23.7 µM,7.77,28.8 µM,12.6 µM,,,,,,,
COc1cc2nc(C)n(-c3ccccc3Cn3cc(-c4cccnc4)nn3)c(=O)c2cc1OC,2.7,54 µM,5.3,10.2 µM,4.07,20 µM,13.2 µM,,,,,,,
COc1cccc(-c2cn(Cc3ccccc3-n3c(C)nc4cc(OC)c(OC)cc4c3=O)nn2)c1,2.27,51 µM,3.37,15.1 µM,4.29,22.4 µM,11.9 µM,,,,,,,
COc1cc2nc(C)n(-c3ccccc3Cn3cc(-c4ccc(-c5ccccc5)cc4)nn3)c(=O)c2cc1OC,3.16,71 µM,6.78,10.5 µM,5.01,22.4 µM,14.2 µM,,,,,,,
COc1cc2nc(C)n(-c3ccccc3Cn3cc(CO)nn3)c(=O)c2cc1OC,3.92,110 µM,6.94,15.8 µM,9.25,28 µM,11.9 µM,,,,,,,
